# Laboratory results taken from ChEMBL document CHEMBL4196041 (Eur J Med Chem, 2018).
# Legend:
# [1] = Drug level in Wistar rat liver S9 fraction treated with N-(benzo[d]thiazol-6-yl)-3-(cyclopropylmethoxy)-4-(difluoromethoxy)benzamide at 20 uM in presence of NADPH by UPLC-MS/MS analysis; type: ADME, subcellular; settings: s9, 20 µM
# [2] = biological target: T1, 3',5'-cyclic-AMP phosphodiesterase 4B (Homo sapiens, UniProt Q07343); test: Inhibition of PDE4B (unknown origin) assessed as increase in cAMP level by measuring cAMP level after 3 hrs by cell based ELISA
# T1 sequence (Q07343 whole entry): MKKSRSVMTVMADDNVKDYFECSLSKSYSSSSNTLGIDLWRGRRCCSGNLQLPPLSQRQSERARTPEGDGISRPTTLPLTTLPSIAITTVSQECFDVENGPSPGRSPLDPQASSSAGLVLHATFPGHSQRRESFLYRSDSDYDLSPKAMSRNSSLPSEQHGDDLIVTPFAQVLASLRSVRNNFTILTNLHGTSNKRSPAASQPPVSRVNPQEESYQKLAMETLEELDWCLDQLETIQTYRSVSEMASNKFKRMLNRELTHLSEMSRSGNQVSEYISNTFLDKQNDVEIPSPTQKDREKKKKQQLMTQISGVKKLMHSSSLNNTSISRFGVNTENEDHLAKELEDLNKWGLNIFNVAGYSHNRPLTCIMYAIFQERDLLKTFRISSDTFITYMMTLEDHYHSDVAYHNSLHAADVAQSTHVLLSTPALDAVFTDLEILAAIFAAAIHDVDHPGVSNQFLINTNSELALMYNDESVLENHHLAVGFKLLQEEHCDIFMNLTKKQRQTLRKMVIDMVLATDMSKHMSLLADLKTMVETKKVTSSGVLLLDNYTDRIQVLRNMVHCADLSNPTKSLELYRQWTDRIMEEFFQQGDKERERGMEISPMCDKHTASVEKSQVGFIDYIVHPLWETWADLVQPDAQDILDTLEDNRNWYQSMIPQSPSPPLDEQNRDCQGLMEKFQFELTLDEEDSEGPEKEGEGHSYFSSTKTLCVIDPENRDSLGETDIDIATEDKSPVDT
# [3] = biological target: T1, 3',5'-cyclic-AMP phosphodiesterase 4B; test: Inhibition of PDE4B (unknown origin) assessed as reduction in TNFalpha level after 1.5 hrs by cell based ELISA; settings: concentration not given here
# [4] = Half life in Wistar rat liver S9 fraction at 20 uM in presence of NADPH by HPLC-UV analysis; type: ADME, subcellular
# Procedure, shortened: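 Phase I stability in liver S9 (9,000× g) from male Wistar rats, prepared at 0–4°C. […] Stopped with cold acetonitrile plus chlorzoxazone internal standard. Centrifuged, then intact compound quantified by HPLC-UV; t1/2 and CLint derived from this.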
# [5] = Intrinsic clearance in Wistar rat liver S9 fraction at 20 uM in presence of NADPH by UPLC-MS/MS analysis; type: ADME, subcellular
# [6] = Protein binding in human plasma after 5 hrs by equilibrium dialysis method; type: ADME, cell-free; settings: read-out: PPB (converted)
# Procedure, shortened: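 Equilibrium dialysis across a cellulose membrane (MWCO 12-14 kDa) against isotonic PBS pH 7.4, with human plasma, 37°C for 5 hr. Compound in the plasma and buffer compartments measured by validated RP-HPLC-UV. %Bound = [1 − (buffer conc/plasma conc)] × 100.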
# [7] = Half life in Sprague-Dawley rat at 1 mg/kg, sc administered as single dose by UPLC-MS/MS analysis; type: ADME, organism-based; settings: in vivo
# [8] = Tmax in Sprague-Dawley rat at 1 mg/kg, sc administered as single dose by UPLC-MS/MS analysis; type: ADME, organism-based; settings: in vivo
# [9] = Cmax in Sprague-Dawley rat at 1 mg/kg, sc administered as single dose by UPLC-MS/MS analysis; type: ADME, organism-based; design: dose 1 mg/kg, route subcutaneous; settings: in vivo
# [10] = AUC (0 to t) in Sprague-Dawley rat at 1 mg/kg, sc administered as single dose by UPLC-MS/MS analysis; type: ADME, organism-based; settings: in vivo
# [11] = AUC (0 to infinity) in Sprague-Dawley rat at 1 mg/kg, sc administered as single dose by UPLC-MS/MS analysis; type: ADME, organism-based; design: dose 1 mg/kg, route subcutaneous, time infinity; settings: in vivo
# [12] = biological target: T1, 3',5'-cyclic-AMP phosphodiesterase 4B; test: Inhibition of human PDE4B by ELISA
# [13] = biological target: 3',5'-cyclic-AMP phosphodiesterase 4D (Homo sapiens, UniProt Q08499); test: Inhibition of human PDE4D by ELISA
# Sequence of 3',5'-cyclic-AMP phosphodiesterase 4D (Q08499 whole entry): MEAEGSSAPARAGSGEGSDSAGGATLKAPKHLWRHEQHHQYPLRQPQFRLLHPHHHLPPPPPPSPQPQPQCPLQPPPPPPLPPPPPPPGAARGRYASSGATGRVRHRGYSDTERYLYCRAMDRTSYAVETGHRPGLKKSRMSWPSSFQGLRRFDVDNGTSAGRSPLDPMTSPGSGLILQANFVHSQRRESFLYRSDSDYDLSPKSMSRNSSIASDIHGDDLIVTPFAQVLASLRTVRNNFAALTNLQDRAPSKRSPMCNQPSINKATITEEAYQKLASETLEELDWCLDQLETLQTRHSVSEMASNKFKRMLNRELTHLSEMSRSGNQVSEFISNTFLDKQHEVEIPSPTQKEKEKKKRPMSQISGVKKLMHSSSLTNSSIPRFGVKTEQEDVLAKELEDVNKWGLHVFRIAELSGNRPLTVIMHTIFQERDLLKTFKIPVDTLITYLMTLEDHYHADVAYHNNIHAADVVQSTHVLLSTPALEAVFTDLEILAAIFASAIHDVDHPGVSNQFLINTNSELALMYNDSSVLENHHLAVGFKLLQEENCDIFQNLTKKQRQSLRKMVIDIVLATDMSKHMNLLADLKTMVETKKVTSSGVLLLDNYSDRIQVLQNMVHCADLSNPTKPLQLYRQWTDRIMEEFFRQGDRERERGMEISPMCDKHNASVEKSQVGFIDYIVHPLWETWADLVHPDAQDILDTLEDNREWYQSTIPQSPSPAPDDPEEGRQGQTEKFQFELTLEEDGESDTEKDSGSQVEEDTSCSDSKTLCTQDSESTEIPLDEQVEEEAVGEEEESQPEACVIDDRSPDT
# Homo sapiens = species: Homo sapiens; test: Selectivity ratio of IC50 for human PDE4D to IC50 for human PDE4B
# [14] = biological target: T1, 3',5'-cyclic-AMP phosphodiesterase 4B; test: Inhibition of PDE4B (unknown origin) assessed as increase in cAMP level after 3 hrs by cell based ELISA relative to roflumilast
# [15] = Metabolic stability in Wistar rat liver S9 fraction assessed as parent compound remaining at 20 uM in presence of NADPH by UPLC-MS/MS analysis; type: ADME, subcellular; settings: read-out: Stability
# [16] = Drug metabolism in Wistar rat liver S9 fraction assessed as aromatic hydroxylation of benzathiazole moiety at 20 uM in presence of NADPH by UPLC-MS/MS analysis; type: ADME, subcellular; settings: s9, 20 µM
# [17] = Drug metabolism in Wistar rat liver S9 fraction assessed as 3-(cyclopropylmethoxy)-4-(difluoromethoxy)-N-(2-hydroxybenzo[d]thiazol-6-yl)benzamide formation at 20 uM in presence of NADPH by UPLC-MS/MS analysis; type: ADME, subcellular; settings: s9, 20 µM
# [18] = Drug metabolism in Wistar rat liver S9 fraction assessed as N-(4-amino-3-mercaptophenyl)-3-(cyclopropylmethoxy)-4-(difluoromethoxy)benzamide formation at 20 uM in presence of NADPH by UPLC-MS/MS analysis; type: ADME, subcellular; settings: s9, 20 µM
smiles,measurement,setting,value
Nc1ccc(NC(=O)c2ccc(OC(F)F)c(OCC3CC3)c2)cc1S,Drug metabolism,[1],Metabolite_Detected
O=C(Nc1c(Cl)cncc1Cl)c1ccc(OC(F)F)c(OCC2CC2)c1 [ROFLUMILAST],Activity,[2],1.9 pmol/mL
same,inhibition,[3],70.3%
same,half-life at 20 µM,[4],12.3 min
same,CLint at 20 µM,[5],114 mL/min/kg
same,fraction unbound at 5 h,[6],0.0151
same,half-life,[7],416 min
same,Tmax,[8],1 h
same,Cmax,[9],109 µg/mL
same,AUC(0-t),[10],449 µg·h/mL
same,AUC(0-inf),[11],500 µg·h/mL
O=C(Nc1ccc2nc(S)sc2c1)c1ccc(OC(F)F)c(OCC2CC2)c1,IC50,[12],0.75 nM
same,IC50,[13],4.54 nM
same,Ratio IC50,Homo sapiens,6.05
same,Activity,[2],4.45 pmol/mL
same,inhibition,[3],67.8%
same,fold change (FC),[14],> 2
same,half-life at 20 µM,[4],248 min
same,CLint at 20 µM,[5],5.67 mL/min/kg
same,fraction unbound at 5 h,[6],0.463
same,half-life,[7],1320 min
same,Tmax,[8],2 h
same,Cmax,[9],114 µg/mL
same,AUC(0-t),[10],622 µg·h/mL
same,AUC(0-inf),[11],1040 µg·h/mL
same,remaining at 20 µM,[15],84.2%
N#Cc1ccc2nc(NC(=O)c3ccc(OC(F)F)c(OCC4CC4)c3)sc2c1,IC50,[12],1.28 nM
O=C(Nc1nc2ccccc2s1)c1ccc(OC(F)F)c(OCC2CC2)c1,IC50,[12],0.57 nM
same,IC50,[13],5.07 nM
same,Ratio IC50,Homo sapiens,8.89
same,Activity,[2],2.68 pmol/mL
same,inhibition,[3],58.6%
same,half-life at 20 µM,[4],42.3 min
same,CLint at 20 µM,[5],33.2 mL/min/kg
same,half-life,[7],589 min
same,Tmax,[8],1 h
same,Cmax,[9],95.5 µg/mL
same,AUC(0-t),[10],594 µg·h/mL
same,AUC(0-inf),[11],800 µg·h/mL
same,Drug metabolism,[16],Metabolite_Detected
same,remaining at 20 µM,[15],36.4%
O=C(Nc1nc2ccc([N+](=O)[O-])cc2s1)c1ccc(OC(F)F)c(OCC2CC2)c1,IC50,[12],8.67 nM
CCOc1ccc2nc(NC(=O)c3ccc(OC(F)F)c(OCC4CC4)c3)sc2c1,IC50,[12],2.92 nM
O=C(Nc1nc2ccc(Cl)cc2s1)c1ccc(OC(F)F)c(OCC2CC2)c1,IC50,[12],1.22 nM
O=C(Nc1nccs1)c1ccc(OC(F)F)c(OCC2CC2)c1,IC50,[12],1.6 nM
O=C(Nc1nc2ccc(C(F)(F)F)cc2s1)c1ccc(OC(F)F)c(OCC2CC2)c1,IC50,[12],5.23 nM
O=C(Nc1ccc2nc(O)sc2c1)c1ccc(OC(F)F)c(OCC2CC2)c1,Drug metabolism,[1],Metabolite_Detected
COc1cccc2sc(NC(=O)c3ccc(OC(F)F)c(OCC4CC4)c3)nc12,IC50,[12],1.06 nM
O=C(Nc1nc2ccc(F)cc2s1)c1ccc(OC(F)F)c(OCC2CC2)c1,IC50,[12],1.87 nM
O=C(Nc1ccc2ncsc2c1)c1ccc(OC(F)F)c(OCC2CC2)c1,IC50,[12],0.68 nM
same,IC50,[13],2.73 nM
same,Ratio IC50,Homo sapiens,4.01
same,half-life at 20 µM,[4],63 min
same,CLint at 20 µM,[5],22.3 mL/min/kg
same,fraction unbound at 5 h,[6],0.0361
same,half-life,[7],1320 min
same,Tmax,[8],2 h
same,Cmax,[9],86.2 µg/mL
same,AUC(0-t),[10],892 µg·h/mL
same,AUC(0-inf),[11],1620 µg·h/mL
same,Drug metabolism,[17],Metabolite_Detected
same,Drug metabolism,[18],Metabolite_Detected
same,remaining at 20 µM,[15],36.8%
COc1cc2nc(NC(=O)c3ccc(OC(F)F)c(OCC4CC4)c3)sc2cc1OC,IC50,[12],1.17 nM
COc1ccc2nc(NC(=O)c3ccc(OC(F)F)c(OCC4CC4)c3)sc2c1,IC50,[12],2.28 to 2.29 nM
Cc1nc2ccc(NC(=O)c3ccc(OC(F)F)c(OCC4CC4)c3)cc2s1,IC50,[12],1.26 nM
